Screening results (PubChem)
Dynein transport: dynein cargo transport inhibition | 3617.4 mouse cells, GR-EGFP nuclear translocation imaging; test concentration mostly 20 µM; stimulated with dexamethasone, 1 µM; hits give low values | z-score, hits read low | hit rate 0.47% among 220,000 | AID 1381;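 active = plate z-score of nuclear minus cytoplasmic receptor signal below a set negative limit, without overly bright fluorescence or cell loss, cut at about -3.5 in these data, passing the limit was not always enough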;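 note: z-score of nuclear minus cytoplasmic ring GR-EGFP intensity difference per well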
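Also added – dexamethasone, 1.0 µM final · Buffer or medium – tet-free, stripped-serum medium · Schedule – induction 48 h, compound 1 h, agonist 30 min · Detection – formaldehyde fixation, Hoechst nuclear stain, 10x automated fluorescence imaging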
Autophagy HCS: autophagy modulation, high-content screen | MEF GFP-LC3 puncta imaging; test concentration mostly 10 µM | calls only at 10 µM (by protocol) | hit rate 0.98% among 190,000 | AID 463193;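 active = percentage of spot-positive cells more than 3 SD above its plate mean, without a fluorescence outlier flag or 80% toxicity; inconclusive = no clear call, values can overlap the other calls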
Insulin prom up: MIN6 insulin promoter up-regulation | MIN6 insulin promoter-GFP reporter, high-content imaging; hits give high values | z-score at 5 µM | hit rate 0.3% among 190,000 | AID 1625;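 active = z-score above 3 at 5 µM with at least 500 cells counted in the well; inconclusive = wells under 500 cells, flagged as cytotoxic or low count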
Insulin prom inh: TRM-6 insulin promoter activity inhibition | TRM-6 cells, insulin promoter-eGFP reporter, imaging; reporter expression induced with tamoxifen | inhibition, % at 2 µM | hit rate 0.9% among 130,000 | AID 1273;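 active = inhibition above the mean plus 3 SD, with well images judged a real hit on visual review, cut at about 60% in these data, passing the limit was not always enough; inconclusive = inhibition over the cutoff but images rejected on review; inactive = inhibition not above the cutoff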
Large screens that a line does not name were inactive. Most compounds without a hit are left out; they make up all but 2% or so of the library.

CC(=O)NC(=S)Nc1ccc(NC(=O)COc2ccc(C(C)C)cc2)cc1	Insulin prom inh 75.0
Cc1c(C(=O)OC2CCCC2)[nH]c2c1C(=O)CC(c1ccco1)C2 (stereo not drawn)	Autophagy HCS active
N#CC1=C(N)Oc2cc(N)ccc2C1c1cccnc1 (stereo not drawn)	none
Cc1ccc2c(c1)C(=NC1CCCCC1)c1cc3ccccc3nc1-2	Insulin prom inh 90.6
COc1ccc(C(=O)NC(=S)N2CC(C)OC(C)C2)cc1OC (stereo not drawn)	none (no result: Insulin prom inh)
Cc1ccccc1NC(=O)CCN1CCc2ccccc2C1	none (no result: Insulin prom inh)
Cc1ccc(C(=O)NCC(=O)OCC(=O)Nc2ccccc2C#N)s1	none (no result: Insulin prom inh)
CC1CCCCN1C(=O)COC(=O)/C=C/c1ccc2ccccc2n1 (stereo not drawn)	none
CCCCN1CCc2c1nc1ccc(Br)cc1c2N	Insulin prom inh 86.7 (no result: Insulin prom up)
COc1ccc(Nc2nc3c(C)cccc3cc2C#N)c(OC)c1	Autophagy HCS active
C=CCn1c(SCCOc2ccc(OC)cc2)nnc1C(C)NC(=O)Cc1ccc(OC)cc1 (stereo not drawn)	Insulin prom up 4.2
Cc1ccsc1/C=C/c1ccc2cccc(O)c2n1	none
O=C(CSc1n[nH]c(=O)n1C1CC1)NCc1ccccc1	none (no result: Autophagy HCS, Insulin prom up, Insulin prom inh)
COc1ccc(OC)c(C2CC(=O)c3c([nH]c(C(=O)OC(C)C)c3C)C2)c1 (stereo not drawn)	Autophagy HCS active (no result: Insulin prom inh)
O=[N+]([O-])c1cnccc1Nc1cccc(F)c1	none (no result: Insulin prom up)
Cc1ccc(NC(=O)CSc2nc3ccccc3c(=O)n2CCCC(=O)N2CCCC2)cc1	none
COc1ccc(-c2csc3nc(C(C)C)oc(=O)c23)cc1OC	none (no result: Insulin prom inh)
CCCCN1CC2=C(C1=O)C(c1ccc(O)cc1)NC(=O)N2C (stereo not drawn)	none (no result: Insulin prom inh)
CN(C)CCOCCOc1ccccc1-c1ccccc1	Insulin prom up 5
Cc1nn(Cc2ccc([N+](=O)[O-])cc2)c(=O)n1-c1ccccc1Cl	Autophagy HCS active (no result: Insulin prom inh)
Cc1cc(C)c(C#N)c(SCC2COc3ccccc3O2)n1 (stereo not drawn)	Insulin prom up 3.5
CC[C@H](C)/C=C(C)/C=C/C1=CC2=CC(=O)[C@]3(C)OC(=O)[C@@H](C(C)=O)[C@@H]3C2=CO1	none (no result: Insulin prom inh)
COc1ccc(N/N=C(/C#N)S(=O)(=O)c2nsc(C)c2C#N)cc1	none
NC(=O)/C(=C\c1cccnc1)NC(=O)c1ccccc1	none
CNC(=O)c1ccsc1NC(=O)c1ccc2c(c1)CCCC2	Insulin prom inh 76
COc1ccc(N2C(S)=C(C#N)C(=O)NC2c2ccc(OC)c(OC)c2)cc1 (stereo not drawn)	none (no result: Insulin prom inh)
CCc1nnc(NC(=O)CSc2nnc(-c3ccoc3C)n2-c2ccccc2)s1	Insulin prom inh 81 (no result: Insulin prom up)
Cc1ccc(C2(C(F)(F)F)NC(=O)N3CCN=C3S2)cc1 (stereo not drawn)	none
COc1cccc(OC)c1OCCN(C)C	Insulin prom up 4, Insulin prom inh 70
COc1ccc(CC(=O)Nc2ccc(-c3noc(-c4ccc(Cl)cc4)n3)cc2)cc1	none
CCc1nc2cc([N+](=O)[O-])c([N+](=O)[O-])cc2[nH]1	Insulin prom inh 75
CCC1CCCCN1C(=O)CSc1nnc(-c2ccco2)o1 (stereo not drawn)	Insulin prom inh 86
COCCN(C(=S)Nc1c(C)cc(C)cc1C)C(C)c1cccs1 (stereo not drawn)	none
COc1ccc(-c2nc3scc(-c4ccc(OC)c(OC)c4)c3c(=O)o2)cc1	Autophagy HCS active (no result: Insulin prom inh)
O=c1[nH]c(N2CCCCC2)nc2ncn(Cc3ccccc3)c12	none (no result: Autophagy HCS, Insulin prom up, Insulin prom inh)
CC(=O)Nc1ccc(NC(=O)COC(=O)c2c3c(nc4ccccc24)CCN(Cc2ccccc2)C3)cc1	Autophagy HCS active (no result: Insulin prom inh)
CCOc1ccc(S(=O)(=O)n2cc(-c3ccccc3)c(N)n2)cc1	none
Cc1ccc(S(=O)(=O)Nc2ccc(=O)n(Cc3ccc(Cl)c(Cl)c3)c2)cc1	Insulin prom up 3.26
CCOc1cccc2cc(-c3nnc(NCc4ccc5c(c4)OCO5)s3)c(=O)oc12	Autophagy HCS active (no result: Insulin prom inh)
Cc1ccc(-c2ccc(/C=C3\SC(N4CCOCC4)=NC3=O)o2)cc1	Autophagy HCS active
CCOC(=O)N1CCN(C(=O)c2cc(S(=O)(=O)N3CCCC3)cn2C)CC1	Insulin prom up 3 (no result: Insulin prom inh)
COc1ccc(-n2nnnc2S(=O)(=O)CC(=O)N2CCCCC2)cc1	Dynein transport -3.9 (no result: Insulin prom inh)
Cc1cc2ccccc2nc1SCC(=O)N1c2ccccc2CC1C (stereo not drawn)	Insulin prom inh 100
COc1ccc(/C(C)=N\NC(=O)c2ccc3c(c2)OCO3)cc1OC	none (no result: Insulin prom up)
Oc1cccc2ccc(/C=C/c3cccs3)nc12	Autophagy HCS active
COc1ccc(CC2SC(=Nc3ccc(F)cc3)NC2=O)cc1 (stereo not drawn)	none (no result: Insulin prom inh)
COc1ccc(-c2nnc(SCc3ccc(C(=O)O)cc3)n2N)cc1	none (no result: Autophagy HCS, Insulin prom inh)
Cc1nc2cc(N3CCN(C)CC3)c(NC(=O)Cc3ccccc3)cc2c(=O)n1Cc1ccccc1	none
COC(=O)c1ccccc1NC(=O)c1cccs1	none
COc1ccc(CCn2c(C)c(C(C)=O)c(C(C)=O)c2C)cc1OC	none
O=c1[nH]c2ccccc2n1Cc1ccccc1	none (no result: Insulin prom inh)
NNC(=O)CCc1ccc(S(=O)(=O)N2CCOCC2)cc1	Insulin prom inh 81.2
O=C(CSc1ncccn1)NN=C1CCCCCC1	Insulin prom inh 66.7
CCCc1cc(C(=O)O)c2ccccc2n1	none
CCC1CCCCN1S(=O)(=O)c1ccc(NC(=O)CSc2ncccc2C(=O)O)cc1 (stereo not drawn)	Autophagy HCS active (no result: Insulin prom inh)
CCOc1ccc2nc(C)cc(Nc3cccc([N+](=O)[O-])c3)c2c1	Autophagy HCS active
COc1cc(-c2nc(-c3ccc(NC(=O)c4ccc5c(c4)OCO5)cc3)no2)cc(OC)c1OC	Autophagy HCS active
CCOC(=O)c1ccc(NC(=O)CN2C(=O)C3C4C=CC(C4)C3C2=O)cc1 (stereo not drawn)	none
O=S(=O)(c1ccccc1)N1CCN(c2nnc(-c3ccccc3)c3ccccc23)CC1	none (no result: Autophagy HCS, Insulin prom inh)
CCCN1Cc2cccc(C(=O)NC3CCCC3)c2C1=O	Insulin prom inh 93.8
COC(=O)c1ccc(C(NC(=O)c2cccnc2)NC(=O)c2cccnc2)cc1	Autophagy HCS active (no result: Insulin prom inh)
COc1ccc(Cn2c(CCC(=O)O)nc3cccnc32)cc1	none
CCOc1ccc2c(c1)C(c1ccc(C)o1)=NNC(c1ccncc1)=N2	Autophagy HCS active (no result: Insulin prom inh)
CCN1C/C(=C\c2cccc([N+](=O)[O-])c2)C(=O)/C(=C/c2cccc([N+](=O)[O-])c2)C1	Dynein transport -3.7, Insulin prom inh 100
COc1ccc(OC)c(-c2csc(N(CC3CCCO3)C(=O)C3CCCCC3)n2)c1 (stereo not drawn)	Autophagy HCS active (no result: Insulin prom inh)
Cc1ccc(NC(=O)c2cc(NC(=O)c3ccco3)ccc2N2CCOCC2)cc1Cl	Autophagy HCS active
Nc1nnc(Cc2ccccc2F)s1	Autophagy HCS active (no result: Insulin prom inh)
COc1ccc2nc(SCC(=O)N3CC(=O)Nc4ccccc43)c(C#N)cc2c1	none
CCCCSc1nnc(-c2ccccc2NC(C)=O)c(=O)[nH]1	none (no result: Insulin prom inh)
COc1ccc(C)cc1NC(=O)CC(NC(C)=O)c1ccccc1 (stereo not drawn)	Insulin prom up 4.5
